Only some compounds are listed: those with a hit (about 2.1% of all), similar ones and a draw of the others.
DSG3 Ab inh: blocks pemphigus antibody binding to human desmoglein-3; P32926; DSG3-coupled beads, scFv-anti-DSG3-GFP binding, flow cytometry; hits give low values; binding (percent of control), % at 10 µM; actives 0.48% (n = 310,000); AID 588358;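 active means binding more than 3 SD below its plate's average and above zero; inconclusive means below that plate limit but binding exactly zero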;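 further: hits lower antibody fragment binding to DSG3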
Hck Nef HTS: blocks Nef-activated human Hck kinase. Recombinant Hck-YEEI plus Nef, Z-Lyte FRET kinase assay. inhibition, % at 20 µM. actives 0.68% (n = 220,000);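 active means Hck-Nef kinase inhibition above about 50%, limit read from the data; inactive means inhibition below that limit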;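 further: 0% = DMSO with Hck plus Nef and 100% = Hck alone without Nef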
RanGTP-Imp inh: disruptors of Ran-importin-beta complex formation – biochemical, FRET, CFP-Ran, YFP-importin-beta, homogeneous, primary screen; cell-free CFP-Ran/YFP-importin-beta FRET ratio; inhibition, % (concentration not given with the values); actives 1.1% (n = 300,000);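 active means more than half of the replicate wells show a fall in the fluorescence ratio signal beyond about 16%, limit read from the data, passing the limit was not always enough; inconclusive means exactly half of the replicate wells pass the set limit; inactive means fewer than half of replicates pass the limit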;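 further: 0% = DMSO wells and 100% = Ran loaded with GDP instead of GTP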
Runt-SMMHC FRET: inhibitors of human RUNX1 Runt domain binding to CBFb-SMMHC. Q01196+Q13951. Cerulean-Runt/Venus-CBFb-SMMHC FRET ratio 530/480, 1 h. inhibition, % at 20 µM. actives 0.74% (n = 220,000);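 active means mean inhibition across duplicate retests at 20 µM reaching about 50%, limit read from the data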;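 further: 0% = DMSO wells and 100% = wells with excess untagged CBFb-SMMHC; inhibitors lower the FRET ratio by blocking Runt binding to CBFb-SMMHC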
p-CIP stab down: lowers stability of the mouse p/CIP coactivator protein; Q05BA5; F442A p/CIP-EGFP cells, EGFP fluorescence, 16 h; decrease of EGFP signal, % at 10 µM; actives 0.01% (n = 290,000);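 active means EGFP signal decrease of at least 30% at 10 µM or well 3 SD below plate mean, unless failing retest; inactive means the rest, including hits failing retest or dose response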
Target sequence (Q05BA5 1-1403): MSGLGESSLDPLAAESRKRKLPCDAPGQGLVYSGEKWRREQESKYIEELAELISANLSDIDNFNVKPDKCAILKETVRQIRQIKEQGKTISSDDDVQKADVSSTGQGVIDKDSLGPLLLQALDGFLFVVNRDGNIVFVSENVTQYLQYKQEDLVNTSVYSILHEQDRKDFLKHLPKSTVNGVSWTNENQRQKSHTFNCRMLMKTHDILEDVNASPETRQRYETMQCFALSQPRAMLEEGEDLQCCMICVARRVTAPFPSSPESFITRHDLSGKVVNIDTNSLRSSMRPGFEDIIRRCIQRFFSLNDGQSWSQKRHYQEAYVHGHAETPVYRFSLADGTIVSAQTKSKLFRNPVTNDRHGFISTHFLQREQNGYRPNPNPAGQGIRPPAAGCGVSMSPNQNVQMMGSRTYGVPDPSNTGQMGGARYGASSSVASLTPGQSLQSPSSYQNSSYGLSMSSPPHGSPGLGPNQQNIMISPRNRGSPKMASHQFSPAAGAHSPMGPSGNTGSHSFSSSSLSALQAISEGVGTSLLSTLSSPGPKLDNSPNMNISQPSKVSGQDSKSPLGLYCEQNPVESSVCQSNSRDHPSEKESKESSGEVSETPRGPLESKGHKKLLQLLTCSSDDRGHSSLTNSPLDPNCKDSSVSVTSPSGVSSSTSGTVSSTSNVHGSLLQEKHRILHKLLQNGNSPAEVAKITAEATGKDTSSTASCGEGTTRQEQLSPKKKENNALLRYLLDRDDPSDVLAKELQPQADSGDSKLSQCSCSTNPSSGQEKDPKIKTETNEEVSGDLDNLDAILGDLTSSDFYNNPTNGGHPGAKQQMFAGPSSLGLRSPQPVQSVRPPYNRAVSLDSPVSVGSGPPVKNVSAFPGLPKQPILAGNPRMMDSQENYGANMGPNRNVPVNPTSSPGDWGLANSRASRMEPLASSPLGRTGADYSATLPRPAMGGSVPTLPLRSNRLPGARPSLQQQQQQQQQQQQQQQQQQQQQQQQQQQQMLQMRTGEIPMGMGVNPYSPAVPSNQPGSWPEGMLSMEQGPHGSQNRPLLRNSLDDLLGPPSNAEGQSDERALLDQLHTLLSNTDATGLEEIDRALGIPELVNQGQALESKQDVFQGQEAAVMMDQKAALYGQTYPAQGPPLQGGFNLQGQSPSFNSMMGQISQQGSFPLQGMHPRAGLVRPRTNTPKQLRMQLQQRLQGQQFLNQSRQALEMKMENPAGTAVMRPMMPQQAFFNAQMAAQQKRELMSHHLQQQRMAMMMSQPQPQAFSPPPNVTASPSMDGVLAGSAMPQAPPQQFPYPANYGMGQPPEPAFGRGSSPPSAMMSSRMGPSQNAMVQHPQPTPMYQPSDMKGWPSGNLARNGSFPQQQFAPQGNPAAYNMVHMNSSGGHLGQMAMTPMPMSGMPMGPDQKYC
Runt-CBFb FRET: blocks binding of human RUNX1 Runt domain to CBFb | Q01196+Q13951 | Cerulean-Runt/Venus-CBFb FRET ratio 530/480, 1 h | inhibition, % at 20 µM | actives 0.46% (n = 220,000) | AID 1496;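 active means inhibition over about 50% at 20 µM in the single-dose screen, limit read from the data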;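 further: 0% = DMSO wells and 100% = excess unlabeled CBFb competitor control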
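Measured by: fluorescence energy transfer, 422 nm excitation, 530/480 nm emission; test system: Cerulean-tagged RUNX1 Runt domain (FRET donor) fusion protein; buffer or medium: Tris pH 7.5 buffer with BSA; compound: one dose, 20 µM compound, 1% DMSO; times: two 1 h room-temperature incubations shielded from light; benchmarks: unlabeled CBFb 5 µM, positive control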
Hck Nef conf: Hck-Nef kinase inhibition, confirmation; shares compounds with Hck Nef HTS; Recombinant Hck-YEEI:Nef, Z-Lyte FRET kinase assay; calls only at 10 µM; actives 28% (n = 1,300);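 active means average inhibition of at least 50%, with Z-scores no higher than 3 in both the phospho-tyrosine peptide and fluorescence counterscreens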
* marks the source's active call; other numbers are inactive results; i = inactive; ? = inconclusive; . = no result shown; + = active, no number.

SMILES	DSG3 Ab inh	Hck Nef HTS	RanGTP-Imp inh	Runt-SMMHC FRET	p-CIP stab down	Runt-CBFb FRET	Hck Nef conf
Cc1cc2nc(-c3ccc(SCc4ccc(C(=O)O)cc4)nc3)[nH]c2cc1C	98	74*	3	-3	1	3	+
CCOC(=O)C1=C(C)N=c2s/c(=C3\C(=O)Nc4ccccc43)c(=O)n2C1c1ccc2c(c1)OCO2 (configuration not stated)	93	2	-2	-4	-7	16	.
COc1ccc(NC(=O)CSCC(=O)N(C)Cc2ccc3c(c2)OCCO3)cc1	107	.	.	.	.	.	.
O=C(Nc1ccc(-n2nncc2-c2ccco2)cc1)c1cc2ccccc2oc1=O	103	51*	-1	-33	-6	4	+
COc1cc(/C=C(\C#N)C(=O)NC(C)C)ccc1OCc1ccc(C(=O)O)cc1	96	33	-3	3	-9	-2	.
COc1ccc2cc(CN(Cc3ccco3)C(=S)NCC3CCCO3)c(=O)[nH]c2c1 (configuration not stated)	97	16	1	.	2	.	.
CCOc1ccccc1NC(=O)C(OC(=O)c1ccccc1O)c1ccccc1 (configuration not stated)	103	-2	-4	-1	2	0	.
CCOCCCNc1ncnc2c1nc1n2CCCC1	?	.	4	.	10	.	.
Cc1ccc(CN2CCN(/N=C/C(Br)=C\c3ccccc3)CC2)cc1	83*	13	-2	-6	-9	2	.
Cc1nc(NC(=O)c2ccccc2)sc1-c1csc(Nc2ccc(C(=O)O)cc2)n1	102	93*	-7	-5	2	12	i
CC(=O)C1C(c2ccc3ncccc3c2)NC(=O)NC1(O)C(F)(F)F (configuration not stated)	98	52*	-1	-1	-5	0	i
O=C(NCCC(=O)N1CCC2(CC1)NCCc1[nH]cnc12)c1cccc(Br)c1	99	.	-1	.	-2	.	.
Cc1occc1C(=O)Nc1nnc(-c2cccs2)s1	111	32	6	1	-16	0	.
Cc1cccn2c(=O)c3cc(C(=O)NCC(C)C)sc3nc12	98	.	-4	.	-6	.	.
COc1cc(C2N3CC4(C)CN2CC(C)(C3)C4)ccc1O (configuration not stated)	106	-1	0	6	-12	2	.
NC(=O)COC(=O)c1ccc2noc(-c3ccccc3)c2c1	94	.	3	.	-14	.	.
CCC(=Cc1ccccc1O)c1ccncc1	94	.	.	.	.	.	.
COc1ccc(-n2cnc3ccccc3c2=O)c([N+](=O)[O-])c1	92	.	3	.	-7	.	.
CC(=O)COc1nc2c(c(-c3ccco3)c1C#N)CCc1ccccc1-2	.	56*	11	3	-12	5	i
CC(C)(C)SCCNC(=O)c1ccccc1	107	54*	4	1	0	1	i
O=C(N/N=C/c1ccc([N+](=O)[O-])cc1)c1ccc(NS(=O)(=O)c2cccs2)cc1	99	.	.	.	.	.	.
Cc1ccc(C)c(S(=O)(=O)N2CCN(C(=O)CSC(=S)N3CCCC3)CC2)c1	99	.	-1	.	.	.	.
O=C1c2cccc3cc([N+](=O)[O-])cc(c23)C(=O)N1/N=C/c1ccc(O)cc1O	89	55*	3	-20	-14	-3	+
Cc1nn(CC(=O)Nc2ccc3c(c2)oc2ccccc23)c(=O)c2ccccc12	.	51*	0	1	-2	-2	i
COC(=O)CCCC1=CC2=CC(=O)C(C)(OC(=O)c3cccs3)C(=O)C2=CN1Cc1ccc2c(c1)OCO2 (configuration not stated)	98	53*	0	0	-17	1	i
SMILES	DSG3 Ab inh	Hck Nef HTS	RanGTP-Imp inh	Runt-SMMHC FRET	p-CIP stab down	Runt-CBFb FRET	Hck Nef conf
CC1Cc2cc(/C(O)=C3/C(=O)C(=O)N(CCN4CCOCC4)C3c3ccc(N(C)C)cc3)ccc2O1 (configuration not stated)	106	.	30*	.	-15	.	.
O=C(CNc1ccc(Br)cc1)NC(=O)NC1CCCCC1	100	.	.	.	.	.	.
O=C1ON=C(c2ccccc2)/C1=C\c1ccco1	97	54*	-5	37	-1	9	i
C=CCn1c(=O)c(C(=O)Nc2ncccc2C)c(O)c2ccccc21	99	.	.	.	.	.	.
CCOC(=O)c1cc(C(=O)Nc2ccc(C)c(F)c2)nn1C	99	106*	1	1	-1	-2	i
COc1ccc(C2N(Cc3ccccc3)CC(=O)N2/N=C(\C)c2ccccc2)cc1 (configuration not stated)	.	3	0	-2	-6	-2	.
COc1cc(OC)cc(OC(=O)c2ccc3c(=O)n4c(nc3c2)CCC4)c1	98	.	8	.	.	.	.
Oc1ccccc1CC=NC1CCCCC1	233	.	.	.	.	.	.
O=c1c2ccccc2n(CC(O)CN2CCOCC2)c2ccccc12 (configuration not stated)	107	.	79*	.	3	.	.
N#C/C(=C\c1c(Oc2ccccc2Cl)nc2ccccn2c1=O)C(=O)NC1CCS(=O)(=O)C1 (configuration not stated)	106	.	91*	.	7	.	.
Cc1cc(Nc2ccccc2C(=O)O)n2ncnc2n1	100	.	.	.	.	.	.
O=C(Cc1cccc2ccccc12)N/N=C/c1ccc(O)c([N+](=O)[O-])c1	103	25	8	-5	-14	-1	.
COc1ccc(S(=O)(=O)N2CCOCC2)cc1NC(=O)CN1CCN(C)CC1	98	.	?	.	.	.	.
Cc1cc(C(=O)OCC(=O)N(CC(C)C)c2c(N)n(Cc3ccccc3)c(=O)[nH]c2=O)c(C)o1	101	.	0	.	.	.	.
COc1ccccc1NC(=O)OCC#CCOC(=O)Nc1ccccc1OC	97	4	2	-7	-3	0	.
COc1ccc(-c2csc(NC(=O)CSc3nc(C)nc4sc(C(=O)O)c(C)c34)n2)cc1	108	96*	2	-5	-2	9	+
CC(=O)N1CCC(C(=O)Nc2ccc(S(=O)(=O)N3CCCCC3)cc2)CC1	94	.	0	.	-6	.	.
O=C(O)c1cc(-c2ccc(/C=C3/SC(=S)N(Cc4ccccc4)C3=O)o2)ccc1Cl	96	141*	.	4	-8	19	+
